# High-throughput results from PubChem BioAssay.
# A selection: hits, their analogues and other compounds. The true share with any hit is near 1.9%.
# TDP2 inh = TDP2 (human) inhibition, absorbance primary screen; O95551; inhibition, % at 12.8 µM; 0.34% of 370,000 active; recombinant TDP2, T5PNP hydrolysis, p-nitrophenol absorbance 415 nm;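 active = inhibition above the mean of all tested compounds plus 3 SD, set per campaign, cut at about 25% in these data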;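 note: 0% = DMSO with enzyme and 100% = buffer with substrate but no TDP2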
#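 Incubation: 2 h at 37 °C; Test system: recombinant human TDP2; Quantity: enzyme 120 nM; Read-out basis: percent inhibition; Medium: 50 mM Tris-HCl pH 7.5 with Mg2+, KCl, DTT, BSA; Repeats: single replicate; Compound: 12.8 µM single point, 1% DMSO; Signal: epi absorbance; Reagent: 5 mM T5PNP chromogenic substrate; Benchmarks: no-enzyme high, DMSO-plus-enzyme low.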
# UHRF1 MBD2 ctr = UHRF1 methyl-DNA binding inhibition. Q96T88. UHRF1 binding to methylated oligo, TR-FRET. inhibition, % at 4.4 µM. 0.75% of 370,000 active; in the data active = inhibition above about 21%;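 note: UHRF1 SRA domain binding a hemimethylated CpG hairpin DNA probe; 0% = median of test compound wells and 100% = reference inhibitor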
# Target sequence (Q96T88 whole entry, looked up, the tested form may be a part): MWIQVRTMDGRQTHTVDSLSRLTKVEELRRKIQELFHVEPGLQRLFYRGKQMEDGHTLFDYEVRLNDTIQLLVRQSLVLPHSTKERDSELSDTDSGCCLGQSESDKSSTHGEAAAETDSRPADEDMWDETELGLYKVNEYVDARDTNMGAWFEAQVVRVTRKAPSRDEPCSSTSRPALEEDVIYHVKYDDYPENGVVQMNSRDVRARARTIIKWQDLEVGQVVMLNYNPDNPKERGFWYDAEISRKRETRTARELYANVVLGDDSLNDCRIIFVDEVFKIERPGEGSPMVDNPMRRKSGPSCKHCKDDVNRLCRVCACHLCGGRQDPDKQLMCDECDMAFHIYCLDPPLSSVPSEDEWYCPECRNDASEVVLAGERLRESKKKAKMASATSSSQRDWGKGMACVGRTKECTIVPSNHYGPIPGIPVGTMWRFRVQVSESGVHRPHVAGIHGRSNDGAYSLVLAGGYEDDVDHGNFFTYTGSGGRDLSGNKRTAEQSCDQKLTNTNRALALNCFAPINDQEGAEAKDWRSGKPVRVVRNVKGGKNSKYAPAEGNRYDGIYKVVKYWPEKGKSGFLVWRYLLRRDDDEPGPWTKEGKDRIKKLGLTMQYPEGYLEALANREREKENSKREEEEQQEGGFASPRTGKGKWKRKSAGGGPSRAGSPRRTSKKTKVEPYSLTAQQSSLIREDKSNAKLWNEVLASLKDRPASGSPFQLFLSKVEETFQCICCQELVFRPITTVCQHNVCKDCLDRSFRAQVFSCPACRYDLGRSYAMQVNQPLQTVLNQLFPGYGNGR
# Rin1 Abl inh = human Rin1-Abl interaction inhibition; 0.4% of 360,000 active; P00519+Q13671; AID 588664; inhibition, % at 7.35 µM; TR-FRET Rin1/Abl binding, biochemical; in the data active = inhibition above about 5%, passing the limit was not always enough
# LEDGF integ inh = blocks HIV-1 LEDGF/p75-dependent DNA integration. TR-FRET IN-LEDGF/p75 DNA integration, Eu/Cy5. inhibition, % at 3.7 µM. 0.64% of 370,000 active. AID 743269;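 active = inhibition above the screen-wide mean plus 3 SD, cut at about 13% in these data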;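 note: signal is the Cy5 over europium emission ratio at 671 and 618 nm; 0% = plate median of compound wells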
# MBD2 DNA inh = MBD2-methylated oligo binding inhibition; Q9UBB5; TR-FRET, MBD2 binding to methylated oligonucleotide; inhibition, % at 4.4 µM; 0.31% of 370,000 active; AID 686964; in the data active = inhibition above about 13%
# Rin1-Abl confirm = confirmation of inhibitors of human Rin1-Abl interaction. inhibition, % at 7.35 µM. shares compounds with Rin1 Abl inh. TR-FRET Rin1-Abl binding, purified proteins. AID 602124. 49% of 1,300 active
# GFP quench = quenches GFP fluorescence, counter-screen for Rin1-Abl inhibitors | shares compounds with Rin1 Abl inh | inhibitors/quenchers counterscreen | inhibition, % at 6.75 µM | 8.5% of 1,300 active;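 note: ABL1-eGFP fusion protein alone without its partner RIN1-SBP; 0% = protein with vehicle and 100% = wells lacking protein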
# GFP quench DR = counter-screen for Rin1-Abl inhibitors: GFP quenchers, dose response. shares compounds with Rin1 Abl inh. GFP fluorescence interference/quenching counterscreen. IC50, µM. 230 tested, under 10 active. AID 602182; call rule not given here;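 note: ABL1-eGFP fusion protein alone without its RIN1 binding partner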
# * = called active by the depositor; . = no result given. Cut-off read from the data, not from the text of the source, unless noted: active = inhibition above about 6.5%; inactive = the rest.
SMILES,TDP2 inh,UHRF1 MBD2 ctr,Rin1 Abl inh,LEDGF integ inh,MBD2 DNA inh,Rin1-Abl confirm,GFP quench,others
O=C(CSc1nc2[nH]c(=O)cc(O)c2s1)Nc1nccs1,2.1,5.6,0.8,-3.5,-1.9,.,.,
CCOC(=O)N1CCN(S(=O)(=O)c2ccc(C(=O)Nc3nnc(CSC)o3)cc2)CC1,0.9,30.7*,1.0,0.1,0.4,.,.,
CCOc1ccc(-c2cc(C(C)=O)c3n(c2=O)CCC3)cc1,-1.9,3.3,.,-1.6,-2.2,.,.,
COC(=O)[C@]12C[C@H](CC(=O)NCc3cccc(C(F)(F)F)c3)C(=O)N(Cc3cccc4ccccc34)C1=C[C@H](C1CCCC1)O[C@@H]2C,3.8,1.2,.,-1.2,4.6,.,.,
CN(C(=O)c1ccc(NC(=O)Cc2ccc(NC(=O)C3CCN(C(=O)C4CCCC4)CC3)cc2)cc1)C1CC1,0.3,-0.8,78.2*,1.1,-3.5,84.5*,-0.7,
Cc1cc(OCC(=O)Nc2cc(C(C)(C)C)on2)ccc1[N+](=O)[O-],-6.8,-2.0,-2.1,3.3,-8.0,.,.,
Cc1ccc(S(=O)(=O)N2CCN(C(=O)Cn3cnc4c3c(=O)n(C)c(=O)n4C)CC2)cc1C,-11.7,-0.7,17.2*,3.0,-7.7,19.1*,-0.7,GFP quench DR=>67.6
COC(=O)c1ccc2nc(-c3ccco3)c(Cc3ccsc3)n2c1,1.6,12.7,.,3.7,3.7,.,.,
CCOC(=O)C1=C(COC(=O)C2CC(=O)N(c3ccccc3F)C2)NC(=O)NC1C (configuration not stated),2.0,1.2,-0.2,2.4,0.2,.,.,
COCCNC(=O)c1c(N)[nH]c(C(=O)c2ccc(Br)cc2)c1-c1c(OC)ccc2ccccc12,-2.2,-3.9,.,-2.4,-0.7,.,.,
CCc1ccc(NC(=O)Cn2c(=O)oc3cc(S(=O)(=O)N4CCOCC4)ccc32)cc1,5.6,-1.9,8.1*,1.9,3.4,1.5,-0.6,
COc1cc2c(cc1OC)CN(CC(=O)Nc1cccc(C)c1)CC2,4.3,-4.8,6.5*,2.0,-1.9,1.6,-0.4,
Cc1ccc2oc(=O)c(-c3ccc(O)cc3)c(C)c2c1,-0.9,14.1,3.1,2.1,-0.5,.,.,
COc1ccccc1N=Nc1ccc(O)c2ncccc12,12.3,-15.0,8.7*,3.9,-8.8,4.9,12.3*,
CCOC(=O)CC[C@H](NC(=O)[C@@H]1CC=C[C@@H]2CCN(Cc3ccc(Cl)cc3)C(=O)[C@@H]21)C(=O)OCC,-6.5,2.6,.,3.4,4.7,.,.,
CCOC(=O)[C@]12CCCCC/C=C\1N(CCc1ccc(Cl)cc1)C(=O)[C@H]2CC(=O)NCc1cccc2ccccc12,6.4,-1.8,.,0.2,2.6,.,.,
O=C1C2C3C=CC(CC3)C2C(=O)N1c1ccc(F)cc1 (configuration not stated),8.4,-0.5,-0.3,-2.7,-0.4,.,.,
O=C1C=C(Nc2ccc(F)cc2)c2ccccc2C1=O,19.1,-6.3,-6.1,7.8,-18.0,.,.,
Cc1ccc(-n2c(SCc3cc(=O)n4ccsc4n3)nnc2-c2cccnc2)c(C)c1,6.8,-2.4,16.6*,-0.4,2.3,19.2*,-0.2,GFP quench DR=>67.5
COc1ccc(C2=NOC(C)(c3nnc(-c4ccncc4)o3)C2)cc1 (configuration not stated),2.6,-4.2,12.2*,-1.0,-5.4,3.2,0.7,
O=C1NCC(O)=C1C=NC12CC3CC(CC(C3)C1)C2,11.1,-1.5,31.1*,-1.6,-6.6,22.6*,0.3,GFP quench DR=>67.5
Cc1ccc(NC(=O)CN2C(=O)C3C4C=CC(C4)C3C2=O)cc1 (configuration not stated),-21.3,0.0,6.3*,2.2,-3.4,-2.5,1.3,
COc1cccc(N2CCN(C(=O)c3cc4c(s3)CCCCC4)CC2)c1,-14.4,0.1,-3.5,2.8,-0.5,.,.,
COc1cc2c(C(=O)N3CCN(c4ccccc4F)CC3)cn(C)c(=O)c2cc1OC,4.1,0.2,8.9*,-4.3,0.5,11.8*,1.4,
